ChEMBL document CHEMBL4428078, “Discovery of S3-Truncated, C-6 Heteroaryl Substituted Aminothiazine β-Site APP Cleaving Enzyme-1 (BACE1) Inhibitors” (J Med Chem, 2016)

Assays:
[1] = Drug uptake in mouse brain at 30 mg/kg, po measured after 3 hrs; type: ADME, organism-based; conditions: read-out: Drug uptake
Method in brief: (§1)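 Young mice given a single oral dose of 30 mg/kg. Total brain and plasma drug levels were measured 3 h post-dose and the brain/plasma ratio derived.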

[2] = test system: Mus musculus; experiment: In vivo inhibition of BACE1 in mouse assessed as reduction in brain amyloid beta level at 30 mg/kg, po measured after 3 hrs by ELISA relative to control; type: functional
Method in brief: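 Young mice dosed orally at 30 mg/kg. Brain Aβ was measured 3 h post-dose and expressed as percent reduction.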

[3] = biological target: Beta-secretase 1 (Homo sapiens, UniProt P56817); experiment: Inhibition of BACE1 in human H4 cells expressing swedish mutant APP751 assessed as reduction in amyloid beta level measured after 19 hrs; type: cell-based
Sequence of Beta-secretase 1 (P56817 whole entry): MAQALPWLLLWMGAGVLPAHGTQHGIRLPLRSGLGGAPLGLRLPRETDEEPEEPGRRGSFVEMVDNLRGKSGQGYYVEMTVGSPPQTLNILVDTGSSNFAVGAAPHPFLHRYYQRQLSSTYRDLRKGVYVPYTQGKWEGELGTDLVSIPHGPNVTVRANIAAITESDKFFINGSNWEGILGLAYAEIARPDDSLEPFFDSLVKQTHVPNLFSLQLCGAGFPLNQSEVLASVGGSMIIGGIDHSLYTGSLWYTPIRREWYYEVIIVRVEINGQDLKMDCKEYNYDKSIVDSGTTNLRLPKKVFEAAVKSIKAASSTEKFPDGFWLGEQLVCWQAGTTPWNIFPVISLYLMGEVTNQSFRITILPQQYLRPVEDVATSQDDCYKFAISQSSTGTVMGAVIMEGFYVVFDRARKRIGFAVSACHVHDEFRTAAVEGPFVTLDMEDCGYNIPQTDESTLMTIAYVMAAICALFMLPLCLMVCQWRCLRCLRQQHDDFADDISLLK

[4] = Metabolic stability in rat liver microsomes assessed as compound remaining at 0.5 uM measured after 10 mins; type: ADME, Microsome; conditions: read-out: Stability
Method in brief: (§2)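 Test compound at 0.5 µM incubated 10 min with mouse, rat or human liver microsomes. Read-out is percent of parent compound remaining.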

[5] = Plasma concentration in mouse at 30 mg/kg, po measured after 3 hrs; type: ADME, organism-based; method in brief: as §1
[6] = Metabolic stability in mouse liver microsomes assessed as compound remaining at 0.5 uM measured after 10 mins; type: ADME, Microsome; conditions: read-out: Stability; method in brief: as §2
[7] = Metabolic stability in human liver microsomes assessed as compound remaining at 0.5 uM measured after 10 mins; type: ADME, Microsome; conditions: read-out: Stability; method in brief: as §2
[8] = Ratio of drug level in brain to plasma of mouse at 30 mg/kg, po measured at 3 hrs post dose; type: ADME, organism-based; conditions: read-out: BPR; method in brief: as §1
[9] = test system: Rattus norvegicus; experiment: In vivo inhibition of BACE1 in po dosed rat assessed as reduction in total amyloid beta level in brain measured after 5 hrs by ELISA relative to control
[10] = test system: Rattus norvegicus; experiment: In vivo inhibition of BACE1 in po dosed rat assessed as reduction in brain amyloid beta40 level measured after 5 hrs by ELISA relative to control
[11] = test system: Rattus norvegicus; experiment: In vivo inhibition of BACE1 in po dosed rat assessed as reduction in brain amyloid beta42 level measured after 5 hrs by ELISA relative to control

Compound	concentration at 3 h [1] [µM]	IC50 [3] [nM]	remaining at 10 min, 0.5 µM [4] [%]	concentration at 3 h [5] [µM]	remaining at 10 min, 0.5 µM [6] [%]	remaining at 10 min, 0.5 µM [7] [%]	Kp at 3 h [8]	inhibition in vivo at 30 mg/kg [2] [%]	inhibition [9]	inhibition [10]	inhibition [11]
Cc1onc(-c2ccc(F)cc2)c1[C@@H]1C[C@@](C)(c2ccc(F)cc2F)N=C(N)S1	–	320	35	–	23	24	–	–	–	–	–
Cc1noc(C)c1[C@@H]1C[C@@](C)(c2ccccc2)N=C(N)S1	–	480	81	–	78	86	–	–	–	–	–
Cc1noc(C)c1[C@@H]1C[C@@](C)(c2sccc2Cl)N=C(N)S1	–	300	12	–	21	11	–	–	–	–	–
Cc1noc(C(F)F)c1[C@@H]1C[C@@](C)(c2ccc(F)cc2F)N=C(N)S1	–	420	67	–	59	35	–	–	–	–	–
Cc1noc(C)c1[C@@H]1C[C@@](C)(c2cc(-c3cncnc3)c(F)cc2F)N=C(N)S1	0.58	–	–	7.4	–	–	0.08	–	–	–	–

The remaining molecules from weak to strong by IC50 [3], led by results:

concentration at 3 h [1] [µM]	IC50 [3] [nM]	remaining at 10 min, 0.5 µM [4] [%]	concentration at 3 h [5] [µM]	remaining at 10 min, 0.5 µM [6] [%]	remaining at 10 min, 0.5 µM [7] [%]	Kp at 3 h [8]	Compound	inhibition in vivo at 30 mg/kg [2] [%]	inhibition [9]	inhibition [10]	inhibition [11]
4.3	350	78	4.3	72	70	1.3	Cn1nccc1[C@@H]1C[C@@](C)(c2ccc(F)cc2F)N=C(N)S1	62	–	–	–
–	160	13	–	12	38	–	Cc1onc(-c2ccccc2)c1[C@@H]1C[C@@](C)(c2ccc(F)cc2F)N=C(N)S1	–	–	–	–
3.6	150	78	4.8	72	24	0.75	Cc1noc(C)c1[C@@H]1C[C@@](C)(c2ccc(F)cc2F)N=C(N)S1	62	Dose-dependent effect	Dose-dependent effect	Dose-dependent effect
